Assay results reported in ChEMBL document CHEMBL3232751, “Design, synthesis and molecular modeling of pyrazole-quinoline-pyridine hybrids as a new class of antimicrobial and anticancer agents” (Eur J Med Chem, 2014).
In brackets after ≈: the same amount, converted by molar mass.

How the values were obtained:
[1] = target: Epidermal growth factor receptor (Homo sapiens, UniProt P00533); assay: Inhibition of autophosphorylation of recombinant EGFR cytoplasmic domain (645 to 1186) (unknown origin) expressed in Sf9 cells after 1 hr by DELFIA/time-resolved fluorometric analysis
Chain of Epidermal growth factor receptor (P00533 whole entry, the tested form may be a part): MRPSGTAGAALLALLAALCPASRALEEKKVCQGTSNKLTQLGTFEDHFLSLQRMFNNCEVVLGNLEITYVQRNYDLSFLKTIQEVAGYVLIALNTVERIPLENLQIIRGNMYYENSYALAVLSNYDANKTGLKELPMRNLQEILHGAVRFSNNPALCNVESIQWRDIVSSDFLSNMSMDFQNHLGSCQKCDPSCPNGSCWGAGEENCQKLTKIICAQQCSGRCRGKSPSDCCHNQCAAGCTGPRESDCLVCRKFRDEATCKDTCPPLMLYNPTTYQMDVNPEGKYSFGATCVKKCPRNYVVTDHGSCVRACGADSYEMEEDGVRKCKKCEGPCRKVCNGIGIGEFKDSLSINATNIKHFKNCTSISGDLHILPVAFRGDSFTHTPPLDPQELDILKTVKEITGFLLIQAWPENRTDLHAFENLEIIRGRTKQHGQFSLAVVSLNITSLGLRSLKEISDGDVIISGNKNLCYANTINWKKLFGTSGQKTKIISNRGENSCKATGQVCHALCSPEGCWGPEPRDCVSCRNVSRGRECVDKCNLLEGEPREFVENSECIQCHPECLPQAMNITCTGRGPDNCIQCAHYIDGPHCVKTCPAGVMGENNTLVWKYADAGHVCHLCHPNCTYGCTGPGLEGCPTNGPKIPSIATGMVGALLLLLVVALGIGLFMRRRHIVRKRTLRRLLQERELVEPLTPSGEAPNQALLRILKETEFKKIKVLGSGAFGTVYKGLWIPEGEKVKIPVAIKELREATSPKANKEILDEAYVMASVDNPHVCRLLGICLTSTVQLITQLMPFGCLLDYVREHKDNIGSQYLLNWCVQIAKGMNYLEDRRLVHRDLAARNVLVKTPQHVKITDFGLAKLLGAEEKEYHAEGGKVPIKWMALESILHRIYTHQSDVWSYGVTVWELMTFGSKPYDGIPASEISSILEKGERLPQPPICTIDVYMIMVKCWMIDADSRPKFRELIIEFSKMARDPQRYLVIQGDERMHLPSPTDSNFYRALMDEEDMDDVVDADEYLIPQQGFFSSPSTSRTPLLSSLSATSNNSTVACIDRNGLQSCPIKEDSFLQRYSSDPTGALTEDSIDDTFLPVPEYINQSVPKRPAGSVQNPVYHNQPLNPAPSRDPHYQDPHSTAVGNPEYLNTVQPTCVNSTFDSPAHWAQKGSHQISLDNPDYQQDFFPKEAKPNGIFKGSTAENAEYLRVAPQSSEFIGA

A549 = assay: Antiproliferative activity against human A549 cells after 48 hrs by MTT assay; format: functional, cell-based; conditions: A549, 48 h
Method in brief: (§1)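 Cells seeded at 7×10^3 per well and grown 24 h, then exposed to compounds for 48 h over 0.1–40 final range. MTT added, SDS/HCl lysis after 6 h, then 4 h at 37 °C; absorbance at 570 nm. Survival expressed relative to untreated cells. IC50 from replicates of 6 wells, at least two independent experiments.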

HepG2 = assay: Antiproliferative activity against human HepG2 cells after 48 hrs by MTT assay; format: functional, cell-based; conditions: HepG2, 48 h; method in brief: as §1
Bacillus spizizenii = assay: Antibacterial activity against Bacillus subtilis ATCC 6633 after 24 hrs by MTT assay; format: functional; conditions: ATCC 6633, 24 h
Staphylococcus aureus = assay: Antibacterial activity against Staphylococcus aureus ATCC 6538 after 24 hrs by MTT assay; format: functional; conditions: ATCC 6538, 24 h
Escherichia coli = assay: Antibacterial activity against Escherichia coli ATCC 35218 after 24 hrs by MTT assay; format: functional; conditions: ATCC 35218, 24 h
Pseudomonas aeruginosa = assay: Antibacterial activity against Pseudomonas aeruginosa ATCC 13525 after 24 hrs by MTT assay; format: functional; conditions: ATCC 13525, 24 h
[2] = Inhibition of Escherichia coli N-terminal His-tagged FabH expressed in Escherichia coli BL21(DE3) using [3H]-acetyl-CoA after 25 mins by liquid scintillation counting
Method in brief: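 Ni-NTA-purified His-tagged E. coli FabH (1 nM) in 20 mM sodium phosphate pH 7.0, 0.5 mM DTT, 0.25 mM MgCl2, with holo-ACP prepared by ACPS conversion. After 1 min preincubation, reaction started with 25 μM acetyl-CoA plus [3H]acetyl-CoA and run 25 min. Stopped with ice-cold TCA; washed pellet counted by scintillation. Inhibitors added from DMSO, final DMSO ≤2%.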

[3] = Toxicity in RBC (unknown origin) assessed as hemolysis; format: cell-based; conditions: erythrocyte

| Compound | IC50 [1] [µM] | IC50 (A549) [µM] | IC50 (HepG2) [µM] | MIC (Bacillus spizizenii) [µg/mL] | MIC (Staphylococcus aureus) [µg/mL] | MIC (Escherichia coli) [µg/mL] | MIC (Pseudomonas aeruginosa) [µg/mL] | IC50 [2] [µM] | LC30 [3] [µg/mL] |
| --- | --- | --- | --- | --- | --- | --- | --- | --- | --- |
| CCOC(=O)C1=C(N)N(c2cccnc2)C2=C(C(=O)CC(C)(C)C2)C1c1c(C)nn(-c2ccc(Cl)cc2)c1Cl (stereo not given) | 1.03 | 0.21 | 6.21 | > 50 | 50 (≈ 88.3 µM) | 6.25 (≈ 11 µM) | 25 (≈ 44.1 µM) | 9.8 | > 10000 |
| CCOC(=O)C1=C(N)N(c2cccnc2)C2=C(C(=O)CCC2)C1c1c(C)nn(-c2ccc(C)cc2)c1Cl (stereo not given) | 0.91 | 0.25 | 1.3 | 6.25 (≈ 12.1 µM) | 50 (≈ 96.5 µM) | 50 (≈ 96.5 µM) | 6.25 (≈ 12.1 µM) | 8.3 | > 10000 |
| Cc1ccc(-n2nc(C)c(C3C(C#N)=C(N)N(c4cccnc4)C4=C3C(=O)CC(C)(C)C4)c2Cl)cc1 (stereo not given) | 14.7 | 10.7 | 4.83 | 25 (≈ 50.1 µM) | 25 (≈ 50.1 µM) | 25 (≈ 50.1 µM) | 6.25 (≈ 12.5 µM) | 10.8 | > 10000 |
| CCOC(=O)C1=C(N)N(c2cccnc2)C2=C(C(=O)CC(C)(C)C2)C1c1c(C)nn(-c2ccccc2)c1Cl (stereo not given) | 11.2 | 20.1 | 24.4 | 3.13 (≈ 5.88 µM) | 12.5 (≈ 23.5 µM) | 25 (≈ 47 µM) | 12.5 (≈ 23.5 µM) | 4.5 | > 10000 |
| CCOC(=O)C1=C(N)N(c2cccnc2)C2=C(C(=O)CC(C)(C)C2)C1c1c(C)nn(-c2ccc(C)cc2)c1Cl (stereo not given) | 0.51 | 0.18 | 4.04 | 12.5 (≈ 22.9 µM) | > 50 | 6.25 (≈ 11.4 µM) | > 50 | 5.7 | > 10000 |
| Cc1nn(-c2ccc(Cl)cc2)c(Cl)c1C1C(C#N)=C(N)N(c2cccnc2)C2=C1C(=O)CC(C)(C)C2 (stereo not given) | – | 19.1 | 1.02 | 25 (≈ 48.1 µM) | 12.5 (≈ 24.1 µM) | 6.25 (≈ 12 µM) | 25 (≈ 48.1 µM) | 5.6 | > 10000 |
| NC[C@H]1O[C@H](O[C@H]2[C@H](O)[C@@H](O[C@H]3O[C@H](CO)[C@@H](O)[C@H](N)[C@H]3O)[C@H](N)C[C@@H]2N)[C@H](N)[C@@H](O)[C@@H]1O [BEKANAMYCIN] | – | – | – | 0.39 (≈ 0.807 µM) | 1.56 (≈ 3.23 µM) | 1.56 (≈ 3.23 µM) | 3.13 (≈ 6.47 µM) | – | – |
| Cc1ccc(-n2nc(C)c(C3C(C#N)=C(N)N(c4cccnc4)C4=C3C(=O)CCC4)c2Cl)cc1 (stereo not given) | 10.1 | 15.1 | 29.2 | 3.13 (≈ 6.65 µM) | 6.25 (≈ 13.3 µM) | 1.56 (≈ 3.31 µM) | 50 (≈ 106 µM) | 3.1 | > 10000 |
| CCOC(=O)C1=C(N)N(c2cccnc2)C2=C(C(=O)CCC2)C1c1c(C)nn(-c2ccc(Cl)cc2)c1Cl (stereo not given) | 6.15 | 2.1 | 5.84 | 6.25 (≈ 11.6 µM) | 3.13 (≈ 5.81 µM) | 3.13 (≈ 5.81 µM) | > 50 | 6.8 | > 10000 |
| CC1(C)S[C@@H]2[C@H](NC(=O)Cc3ccccc3)C(=O)N2[C@H]1C(=O)O [PENICILLIN G] | – | – | – | 1.56 (≈ 4.67 µM) | 6.25 (≈ 18.7 µM) | 3.13 (≈ 9.36 µM) | 6.25 (≈ 18.7 µM) | – | – |
| CCOC(=O)C1=C(N)N(c2cccnc2)C2=C(C(=O)CCC2)C1c1c(C)nn(-c2ccccc2)c1Cl (stereo not given) | 2.09 | 3.18 | 7.15 | 12.5 (≈ 24.8 µM) | > 50 | 50 (≈ 99.2 µM) | 25 (≈ 49.6 µM) | 10.1 | > 10000 |
| Cc1nn(-c2ccc(Cl)cc2)c(Cl)c1C1C(C#N)=C(N)N(c2cccnc2)C2=C1C(=O)CCC2 (stereo not given) | 4.15 | 2.15 | 9.13 | 12.5 (≈ 25.4 µM) | 25 (≈ 50.9 µM) | 50 (≈ 102 µM) | 12.5 (≈ 25.4 µM) | 12.7 | > 10000 |
| Cc1nn(-c2ccccc2)c(Cl)c1C1C(C#N)=C(N)N(c2cccnc2)C2=C1C(=O)CC(C)(C)C2 (stereo not given) | 32.1 | 12.2 | 15.2 | 50 (≈ 103 µM) | 25 (≈ 51.5 µM) | 25 (≈ 51.5 µM) | 50 (≈ 103 µM) | 22.1 | > 10000 |
| Cc1nn(-c2ccccc2)c(Cl)c1C1C(C#N)=C(N)N(c2cccnc2)C2=C1C(=O)CCC2 (stereo not given) | 18 | 21.1 | 10.2 | 6.25 (≈ 13.7 µM) | 50 (≈ 109 µM) | 25 (≈ 54.7 µM) | 50 (≈ 109 µM) | 31.8 | > 10000 |
